Activity calls are given as the source filed them. No cut-off for these calls is given here.
Experiments:
[1] = biological target: T1, Tyrosine-protein kinase ZAP-70 (Homo sapiens) (UniProt P43403); assay: Inhibition of ZAP70 (unknown origin) assessed as residual activity at 1 uM relative to control
T1 sequence (whole entry): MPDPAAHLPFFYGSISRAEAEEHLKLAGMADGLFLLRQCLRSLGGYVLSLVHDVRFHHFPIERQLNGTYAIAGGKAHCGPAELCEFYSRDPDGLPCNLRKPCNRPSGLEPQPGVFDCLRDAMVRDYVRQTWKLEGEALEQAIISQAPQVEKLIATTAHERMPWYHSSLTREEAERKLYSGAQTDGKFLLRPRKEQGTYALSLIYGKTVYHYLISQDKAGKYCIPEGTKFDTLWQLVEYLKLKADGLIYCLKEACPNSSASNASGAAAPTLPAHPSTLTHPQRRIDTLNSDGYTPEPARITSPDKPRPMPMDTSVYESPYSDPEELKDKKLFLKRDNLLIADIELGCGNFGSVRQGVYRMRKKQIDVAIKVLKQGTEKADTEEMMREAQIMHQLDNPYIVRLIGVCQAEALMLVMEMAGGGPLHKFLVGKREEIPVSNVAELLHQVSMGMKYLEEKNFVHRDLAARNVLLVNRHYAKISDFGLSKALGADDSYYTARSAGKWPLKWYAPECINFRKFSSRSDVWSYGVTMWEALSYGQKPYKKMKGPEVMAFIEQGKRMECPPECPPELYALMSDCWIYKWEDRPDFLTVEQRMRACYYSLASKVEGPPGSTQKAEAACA
Summary of the method: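 Commercial profiling service against a 208-kinase panel; single concentration 1 μmol/L; residual kinase activity expressed relative to control.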

[2] = biological target: Epidermal growth factor receptor (Homo sapiens) (UniProt P00533); assay: Inhibition of EGFR (unknown origin) assessed as residual activity at 1 uM relative to control
Summary of the method: (§1)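 Single-concentration screen at 1 μmol/L against a panel of 208 kinases, run as a commercial service; activity expressed relative to control.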

[3] = biological target: T2, Ephrin type-A receptor 1 (Homo sapiens) (UniProt P21709); assay: Inhibition of EPHA1 (unknown origin) assessed as residual activity at 1 uM relative to control; summary of the method: as §1
T2 sequence (whole entry): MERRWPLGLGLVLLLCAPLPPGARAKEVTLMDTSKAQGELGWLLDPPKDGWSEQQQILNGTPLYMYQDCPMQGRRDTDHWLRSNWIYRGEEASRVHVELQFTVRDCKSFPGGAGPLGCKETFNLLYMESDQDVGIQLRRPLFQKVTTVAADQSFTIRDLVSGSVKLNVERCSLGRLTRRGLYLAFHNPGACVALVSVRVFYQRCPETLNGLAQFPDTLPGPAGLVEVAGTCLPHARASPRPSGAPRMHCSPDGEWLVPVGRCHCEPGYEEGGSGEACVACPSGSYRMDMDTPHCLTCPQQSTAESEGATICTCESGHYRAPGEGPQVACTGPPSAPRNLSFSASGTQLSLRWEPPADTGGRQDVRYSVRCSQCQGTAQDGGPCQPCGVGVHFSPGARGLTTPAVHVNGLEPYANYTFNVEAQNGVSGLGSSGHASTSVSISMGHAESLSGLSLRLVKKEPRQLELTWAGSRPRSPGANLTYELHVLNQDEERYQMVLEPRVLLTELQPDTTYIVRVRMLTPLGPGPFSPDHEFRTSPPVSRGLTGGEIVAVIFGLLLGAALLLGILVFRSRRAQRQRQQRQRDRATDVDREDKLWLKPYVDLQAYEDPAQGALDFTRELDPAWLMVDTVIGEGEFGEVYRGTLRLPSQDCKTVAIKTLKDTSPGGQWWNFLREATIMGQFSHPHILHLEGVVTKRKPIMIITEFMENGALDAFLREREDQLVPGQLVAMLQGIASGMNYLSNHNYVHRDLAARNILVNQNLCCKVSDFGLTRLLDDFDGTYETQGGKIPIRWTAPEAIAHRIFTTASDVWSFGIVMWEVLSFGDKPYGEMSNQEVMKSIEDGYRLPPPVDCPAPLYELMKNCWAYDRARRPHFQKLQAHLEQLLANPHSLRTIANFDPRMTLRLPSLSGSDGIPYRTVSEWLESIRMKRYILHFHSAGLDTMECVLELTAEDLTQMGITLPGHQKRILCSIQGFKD

[4] = system: MCF7; assay: Cytotoxicity against human MCF7 cells assessed as reduction in cell viability incubated for 72 hrs by MTT assay; type: functional, cell-based; conditions: MCF7, 72 h
Summary of the method: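 About 5 × 10³ cells/well, seeded overnight at 37 °C, 5% CO₂, in DMEM or RPMI-1640 with 10% FBS and antibiotics. DMSO-dissolved compounds diluted in medium, exposure 72 h.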

[5] = system: HT-29; assay: Cytotoxicity against human HT-29 cells assessed as reduction in cell viability incubated for 72 hrs by MTT assay; type: functional, cell-based; conditions: HT-29, 72 h
[6] = system: HCT-116; assay: Inhibition of cell stemness in human HCT116 cells assessed as inhibition of CD44+/CD133+ expression at 20 uM after 24 hrs by flow cytometry analysis; type: functional
Summary of the method: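 ALDH⁺ HCT-116 subpopulation sorted by flow cytometry; 2 × 10⁵ cells/well seeded overnight at 37 °C, 5% CO₂; treated 20 μM for 24 h (vehicle DMSO); stained with PE anti-CD133 and FITC anti-CD44 30 min; CD44⁺/CD133⁺ read by flow cytometry.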

[7] = system: HCT-116; assay: Induction of apoptosis in human HCT116 cells assessed as viable cells at 10 uM after 24 hrs by annexin V-FITC/propidium iodide staining based flow cytometry (reference value: 88.3%); type: functional; conditions: read-out: Activity
[8] = system: HCT-116; assay: Induction of cell cycle arrest in human HCT116 cells assessed as accumulation at G2/M phase at 20 uM after 24 hrs by propidium iodide-staining based flow cytometry (reference value: 14.67%); type: functional
[9] = system: HCT-116; assay: Induction of apoptosis in human HCT116 cells assessed as upregulation of cleaved PARP level at 20 uM incubated for 24 hrs by Western blot analysis; type: functional, cell-based
Summary of the method: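 HCT-116 cells at 2 × 10⁵ cells/mL in DMEM/10% FBS, grown 12 h at 37 °C, then treated 24 h (vehicle DMSO). Lysates quantified by BCA, run on 10% SDS-PAGE, PVDF transfer, blocked in 5% milk/TBST, primary antibodies 4 °C overnight, HRP secondary 2 h, chemiluminescent detection; normalized to β-actin, n = 3.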

Epidermal growth factor receptor (Homo sapiens), sequence (P00533 whole entry): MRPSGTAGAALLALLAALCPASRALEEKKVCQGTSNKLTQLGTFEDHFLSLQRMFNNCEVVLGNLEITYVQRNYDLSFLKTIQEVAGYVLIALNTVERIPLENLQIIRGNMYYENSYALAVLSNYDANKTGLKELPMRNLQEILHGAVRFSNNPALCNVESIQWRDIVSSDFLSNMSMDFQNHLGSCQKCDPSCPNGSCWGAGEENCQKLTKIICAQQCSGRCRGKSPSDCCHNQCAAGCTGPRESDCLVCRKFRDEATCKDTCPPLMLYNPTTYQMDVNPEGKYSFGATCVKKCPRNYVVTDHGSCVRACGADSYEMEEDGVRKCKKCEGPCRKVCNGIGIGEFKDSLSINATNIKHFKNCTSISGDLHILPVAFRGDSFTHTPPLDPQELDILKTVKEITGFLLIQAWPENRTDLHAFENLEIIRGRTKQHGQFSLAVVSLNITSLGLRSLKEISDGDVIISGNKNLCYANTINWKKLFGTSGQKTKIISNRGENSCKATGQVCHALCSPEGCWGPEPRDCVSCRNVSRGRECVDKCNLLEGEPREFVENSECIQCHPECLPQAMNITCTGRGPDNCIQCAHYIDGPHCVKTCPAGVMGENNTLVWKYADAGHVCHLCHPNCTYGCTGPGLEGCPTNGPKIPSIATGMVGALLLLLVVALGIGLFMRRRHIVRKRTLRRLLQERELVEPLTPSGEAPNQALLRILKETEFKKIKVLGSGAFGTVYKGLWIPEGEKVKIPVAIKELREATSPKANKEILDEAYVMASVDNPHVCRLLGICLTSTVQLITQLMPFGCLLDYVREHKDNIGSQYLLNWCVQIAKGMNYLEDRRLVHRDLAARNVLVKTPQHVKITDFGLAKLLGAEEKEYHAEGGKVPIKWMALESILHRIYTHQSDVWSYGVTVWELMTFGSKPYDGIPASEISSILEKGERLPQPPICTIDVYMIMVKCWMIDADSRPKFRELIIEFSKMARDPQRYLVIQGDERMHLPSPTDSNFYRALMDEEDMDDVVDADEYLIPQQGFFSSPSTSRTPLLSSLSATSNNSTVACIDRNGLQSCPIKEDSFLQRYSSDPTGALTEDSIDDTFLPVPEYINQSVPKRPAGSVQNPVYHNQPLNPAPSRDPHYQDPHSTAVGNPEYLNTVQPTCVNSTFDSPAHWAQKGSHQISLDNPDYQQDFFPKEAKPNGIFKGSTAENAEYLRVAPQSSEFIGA

O=C(NCCO)c1ccc2c(c1)nc(Nc1cccc(Cl)c1)c1ccncc12
Activity [1]: 26% | Activity [2]: 34.1% | Activity [3]: 45.2% | IC50 [4]: 7.5 µM | IC50 [5]: 5.18 µM | inhibition at 20 µM [6]: 84% | viability at 10 µM [7]: 56.4% | Activity [8]: 22.72% | Activity [9]: Active

From ChEMBL document CHEMBL4808178 (J Med Chem, 2021)
